Molecules are shown by their SMILES.

A word on the Kd: it is the constant that tells how readily two partners part at equilibrium. One may read the Ki as the equilibrium dissociation constant of an inhibitor or competing ligand from its target. A word on the logP: it is the decadic logarithm of the partition coefficient of the neutral form, usually between octanol and water. Read a high logP as a more lipophilic compound.

Series [1] concerns the target T1, Vesicular acetylcholine transporter (Rattus norvegicus, UniProt Q62666).
T1 sequence (Q62666 whole entry): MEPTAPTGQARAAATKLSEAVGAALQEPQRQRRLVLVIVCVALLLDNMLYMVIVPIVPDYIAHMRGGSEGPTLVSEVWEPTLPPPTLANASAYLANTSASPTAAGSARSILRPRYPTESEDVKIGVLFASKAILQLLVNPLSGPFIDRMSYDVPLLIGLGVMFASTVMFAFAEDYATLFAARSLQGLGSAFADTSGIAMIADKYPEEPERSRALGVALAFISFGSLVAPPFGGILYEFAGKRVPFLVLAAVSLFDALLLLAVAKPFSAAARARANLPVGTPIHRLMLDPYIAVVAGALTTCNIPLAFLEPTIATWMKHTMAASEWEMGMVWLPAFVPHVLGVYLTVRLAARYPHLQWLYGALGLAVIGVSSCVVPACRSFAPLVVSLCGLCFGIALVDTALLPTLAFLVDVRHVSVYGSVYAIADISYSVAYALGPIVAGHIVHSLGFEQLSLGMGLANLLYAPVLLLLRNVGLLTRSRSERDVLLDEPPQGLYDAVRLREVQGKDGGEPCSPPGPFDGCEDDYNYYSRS
The experiment in a line: Binding affinity to VAChT in rat cerebral membrane. It is filed as cell membranes.

The nature of series [2]: Displacement of [3H]DTG from sigma2 receptor in Sprague-Dawley rat liver membrane after 90 mins by liquid scintillation counting in presence of pentazocine. It is filed as cell membranes. The procedure, abridged: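 Sigma-2 assay: rat liver membranes (male Sprague-Dawley) with [3H]DTG (Kd 22.3 nM) plus pentazocine to mask sigma-1. Displacers at 1.0×10^-10–10^-5 M in 50 mM Tris-HCl pH 7.8, quadruplicate. Incubated 37 °C for 90 min, then filtered and scintillation counted. Three independent experiments; Ki via IC50/(1 + C/Kd).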

In series [3] the target is T1, Vesicular acetylcholine transporter. The experiment in a line: Displacement of [125I]O-iodo-trans-decalinvesamicol from VAChT in Sprague-Dawley rat cerebral membrane after 1 hr by gamma counting. The essentials: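 Male Sprague-Dawley cerebral membranes were incubated with 5 nM radioiodinated tracer and each ligand at 10^-10–10^-5 M in 50 mM Tris-HCl pH 7.8, quadruplicate. Nonspecific binding was taken with excess unlabelled ligand. Incubation was 37 °C for 1 h, then ice quench, PEI-soaked filter harvest and gamma counting.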
(In general: Displacement assays read how much labelled ligand stays bound in the presence of the test substance.)

The target of series [4] is Sigma non-opioid intracellular receptor 1 (Rattus norvegicus, UniProt Q9R0C9). The experiment in a line: Displacement of (+)-[3H]pentazocine from sigma1 receptor in Sprague-Dawley rat cerebral membrane after 90 mins by liquid scintillation counting.
The target in series [5] is T1, Vesicular acetylcholine transporter. The experiment in a line: Displacement of (-)-[3H]vesamicol from VAChT in Sprague-Dawley rat cerebral membrane after 60 mins by liquid scintillation counting in presence of DTG.
Series [6] has the same target. Nature of the series: Binding affinity to VAChT in Sprague-Dawley rat cerebral membrane after 1 hr by gamma counting in presence of haloperidol. The essentials: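 Saturation binding of [¹²⁵I]-labelled radioligand (0.1–10 nM) to cerebral membranes from male 8-week Sprague-Dawley rats (sucrose homogenate, differential centrifugation), with 100 nM haloperidol masking σ receptors. Incubated in 50 mM Tris–HCl pH 7.8 for 1 h at 37 °C, in quadruplicate. Filtered and washed, then gamma counted. Specific binding is total minus nonspecific; Kd and Bmax come from the saturation curve and Scatchard plot.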

The next series relates to Brain. Nature of the series: Drug uptake in Sprague-Dawley rat brain at 185 kBq, iv at 10 mins by gamma counting. The class given is ADME, organism-based. The following applies: in vivo. The procedure, abridged:
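Male Sprague-Dawley rats (8 weeks, 250–300 g, n = 4) got radioiodinated tracer, 185 kBq, by tail-vein injection. Sacrificed at 10 min. Whole brains were weighed and gamma counted, expressed as %ID/g.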

The nature of series [7]: n-octanol-water partition coefficient, log P at 0.51 MBq after 5 mins by gamma counting. It is filed as physicochemical. The essentials:
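Tracer (0.51 MBq) partitioned between n-octanol and 0.1 M phosphate buffer pH 7.4 (n = 4). Vortexed 5 min at room temperature, then centrifuged 10 min at 2000g. Four samples per layer were gamma counted. logP = log10(octanol/aqueous radioactivity). Three independent experiments.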

Sequence of Sigma non-opioid intracellular receptor 1 (Q9R0C9 whole entry): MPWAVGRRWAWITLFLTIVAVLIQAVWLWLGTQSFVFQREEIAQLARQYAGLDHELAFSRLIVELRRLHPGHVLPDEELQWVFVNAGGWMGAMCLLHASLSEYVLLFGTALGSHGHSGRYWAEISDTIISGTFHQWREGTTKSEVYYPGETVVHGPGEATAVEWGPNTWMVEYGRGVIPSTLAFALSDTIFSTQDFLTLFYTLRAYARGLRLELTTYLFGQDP

Molecule `O[C@@H]1CCCCC1N1CCC(c2ccccc2[125I])CC1` (some centres not stated) registered an equilibrium dissociation constant (Kd) in series [1] of 17.4 nM.

Take `OC1CCCCC1N1CCC(c2ccccc2)CC1` (configuration not stated): in series [2], the Ki stood at 86.7 nM.

Consider `OC1C[C@@H]2CCCC[C@H]2CC1N1CCC(c2ccccc2I)CC1` (relative stereo), for which the Ki in series [3] worked out at 28.6 nM; in series [4], 242 nM; in series [2], 119 nM; in series [5] it was 20.5 nM.

For `OC1C[C@@H]2CCCC[C@H]2CC1N1CCC(c2ccccc2Br)CC1` (relative stereo), the Ki in series [3] amounted to 9.3 nM; in series [4], 151 nM; in series [2], 138 nM; in series [5], 13.8 nM.

As to `OC1C[C@@H]2CCCC[C@H]2CC1N1CCC(c2ccccc2)CC1` (relative stereo), the Ki in series [4] stood at 74.1 nM; in series [2] it was 68.3 nM.

`OC1C[C@@H]2CCCC[C@H]2CC1N1CCC(c2ccccc2[125I])CC1` (relative stereo): in series [6], the Kd came out at 1.73 nM. Besides, the Drug uptake with Brain is recorded as 0.45 % ID/g. The molecule also had a logP at 5 min in series [7] of 2.46.

With `CC(C)=CCN1CC[C@]2(C)c3cc(O)ccc3C[C@H]1[C@H]2C` [(+)-PENTAZOCINE], in series [3], the Ki is over 10000 nM.

In the case of `Cc1ccccc1NC(=N)Nc1ccccc1C` [DITOLYLGUANIDINE], the Ki in series [3] is 1130 nM; in series [2], 31.7 nM.

For `O=C(CCCN1CCC(O)(c2ccc(Cl)cc2)CC1)c1ccc(F)cc1` [HALOPERIDOL], the Ki in series [2] turned out to be 51.6 nM.

On to `O=C(c1ccc(F)cc1)C1CCN(CCn2c(=O)[nH]c3ccccc3c2=O)CC1` [KETANSERIN], for which, in series [3], the Ki is over 10000 nM.

For `NC[C@H](O)c1ccc(O)c(O)c1` [NOREPINEPHRINE], the Ki in series [3] was over 10000 nM.

The molecule `O=C(CCCN1CCC2(CC1)C(=O)NCN2c1ccccc1)c1ccc(F)cc1` [SPIPERONE] showed a Ki in series [3] of 1030 nM.
